Two compounds from ChEMBL document CHEMBL1127851, “Synthesis and biological properties of 5-o-carboranyl-1-(2-deoxy-2-fluoro-beta-D-arabinofuranosyl)uracil” (J Med Chem, 1994) can be followed below.

For assay [1], the species on record is Mus musculus. Kind of assay: Number of animals survived when the compound was tested at a dose of 30 mgkg/day in 5 Swiss mice. Type of assay: functional. The procedure, abridged: (§1)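 Female Swiss mice, 6 weeks old, 5 per group. Given 30 mg/kg/day ip in sterile DMSO (0.1 mL) once daily for 6 days. DMSO and water controls. Weighed twice weekly for 28 days. Survival recorded at week 4.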

The subject of assay [2] is Mus musculus. Kind of assay: Percentage of weight gained or lost in 2nd week in normal swiss mice at a dose of 30 mg/kg/day. The class given is functional. The procedure, abridged: as §1
Assay [3] relates to Mus musculus. Kind of assay: Percentage of weight gained or lost in 3rd week in normal swiss mice at a dose of 30 mg/kg/day. Type of assay: functional. The method, boiled down: as §1
Assay [4] deals with Mus musculus. In words: Percentage of weight gained or lost in 1 week in normal swiss mice at a dose of 30 mg/kg/day. Type of assay: functional. The method, boiled down:
as §1

Assay [5] relates to Mus musculus. Kind of assay: Percentage of weight gained or lost in 4th week in normal swiss mice at a dose of 30 mg/kg/day. Type of assay: functional. The method, boiled down: as §1
Assay [6] concerns PBMC. In words: Antiviral activity against HIV-1 strain LAI in PBM cells on day 6. The class given is functional, cell-based. Conditions: Homo sapiens, 144 h. The method, boiled down:
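HIV-1 (strain […] per footnote) in human PBM cells, acutely infected. Compounds from 40 mM DMSO stocks, diluted to test concentrations. EC50 from concentration-response curve by Chou–Talalay median-effect method. Replicate assays, variability under 15%.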

The nature of assay [7]: Compound was tested for inhibitory activity against erythroid (BFU-E) progenitor cells. Type of assay: functional, Homo sapiens. The procedure, abridged:
(§2)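 Human bone marrow aspirated from healthy donors and heparinized. Mononuclear cells isolated on Ficoll-Hypaque, washed twice in HBSS; viability >98% by trypan blue. Bilayer soft agar or methyl cellulose culture at 0.1–100 μM. After 14 days at 37 °C in 5% CO2, colonies of ≥50 cells counted; % of control. Three donors, each in triplicate.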

The subject of assay [8] is PBMC. In words: Cytotoxic concentration against PBM cells was determined on day 6. The class given is functional, cell-based. Conditions: Homo sapiens, 144 h. The method, boiled down:
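Cytotoxicity in human PBM, CEM and Vero cells, compounds diluted from 40 mM DMSO stocks. IC50 from the concentration-response curve by Chou–Talalay median-effect method. Replicate assays, variability under 15%.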

Assay [9] has as its system CFU-GM. Kind of assay: Compound was tested for inhibitory activity against human myeloid cells (CFU-GM). Type of assay: functional, cell-based. The method, boiled down:
as §2

Assay [10] has as its system Vero. In words: Antiviral activity against HSV-1 strain F in Vero cells on day 2. Type of assay: functional, cell-based. Conditions: Chlorocebus sabaeus, 48 h. The method, boiled down: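 Plaque reduction assay in Vero cells infected with HSV-1 strain F. […], diluted from 40 mM DMSO stocks. EC50 by Chou–Talalay median-effect analysis of the concentration-response curve. Replicate assays.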

Each structure is given as a SMILES string. Bounds are passed on as bounds.

Regarding `C[S+](C)[O-]` [DIMETHYL SULFOXIDE], in [1], the “No. of animals survived” value was found to be 5. The “Weight gain or loss” value is 3% in [2], 6.3% in assay [3], -0.9% in assay [4] and 10% in assay [5].
The EC50 is the midpoint of the concentration-response curve. Low values mean an effect from little substance, high ones a need for much substance. Usually IC50 stands for the concentration at which inhibition is half-maximal. Low readings indicate inhibition by little substance, high ones a need for much substance. As to `Cc1cn([C@H]2C[C@H](N=[N+]=[N-])[C@@H](CO)O2)c(=O)[nH]c1=O` [ZIDOVUDINE], the EC50 in assay [6] is 4 nM; in [10], greater than 50000 nM. Besides, the half-maximal inhibitory concentration (IC50) in [7] is 600 nM; in assay [8] it was greater than 100000 nM; in assay [9], 1500 nM.
